Test results from ChEMBL document CHEMBL1126138, “Preparation and opioid activity of analogues of the analgesic dipeptide 2,6-dimethyl-L-tyrosyl-N-(3-phenylpropyl)-D-alaninamide” (J Med Chem, 1992).

Legend:
[1] = molecular target: Delta-type opioid receptor (Rattus norvegicus) (UniProt P33533); experiment: Ratio of IC50 of opioid receptor delta to IC50 opioid receptor mu
[2] = molecular target: Kappa-type opioid receptor (Rattus norvegicus) (UniProt P34975); experiment: Ratio of IC50 of opioid receptor kappa to IC50 opioid receptor mu
Chain of Kappa-type opioid receptor (Rattus norvegicus) (P34975 whole entry): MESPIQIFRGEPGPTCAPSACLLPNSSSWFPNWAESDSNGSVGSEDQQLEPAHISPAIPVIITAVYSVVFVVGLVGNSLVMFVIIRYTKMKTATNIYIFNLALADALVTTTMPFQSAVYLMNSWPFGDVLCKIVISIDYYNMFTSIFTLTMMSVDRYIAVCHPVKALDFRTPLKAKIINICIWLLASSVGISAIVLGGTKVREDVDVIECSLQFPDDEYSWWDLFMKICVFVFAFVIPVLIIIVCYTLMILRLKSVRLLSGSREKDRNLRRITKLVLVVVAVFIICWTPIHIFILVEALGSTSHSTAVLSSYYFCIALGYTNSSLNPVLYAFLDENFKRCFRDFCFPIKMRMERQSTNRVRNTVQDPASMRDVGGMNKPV

[3] = molecular target: Delta-type opioid receptor (Rattus norvegicus, UniProt P33533); experiment: Binding ability towards opioid receptor delta expressed in homogenates of rat brain.; assay type: tissue-based
Chain of Delta-type opioid receptor (P33533 whole entry): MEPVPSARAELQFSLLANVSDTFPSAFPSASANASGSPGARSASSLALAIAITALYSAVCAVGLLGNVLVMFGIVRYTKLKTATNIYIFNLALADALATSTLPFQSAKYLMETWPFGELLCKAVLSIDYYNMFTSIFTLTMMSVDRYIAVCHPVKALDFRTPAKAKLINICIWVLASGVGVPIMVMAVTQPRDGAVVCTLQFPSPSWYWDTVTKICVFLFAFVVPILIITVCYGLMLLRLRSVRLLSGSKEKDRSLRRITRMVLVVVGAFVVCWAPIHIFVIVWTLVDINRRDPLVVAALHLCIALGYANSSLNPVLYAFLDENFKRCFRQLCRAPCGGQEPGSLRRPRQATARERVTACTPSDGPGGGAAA

[4] = molecular target: Mu-type opioid receptor (Rattus norvegicus, UniProt P33535); experiment: Binding ability towards opioid receptor mu expressed in homogenates of rat brain.; assay type: tissue-based
Chain of Mu-type opioid receptor (P33535 whole entry): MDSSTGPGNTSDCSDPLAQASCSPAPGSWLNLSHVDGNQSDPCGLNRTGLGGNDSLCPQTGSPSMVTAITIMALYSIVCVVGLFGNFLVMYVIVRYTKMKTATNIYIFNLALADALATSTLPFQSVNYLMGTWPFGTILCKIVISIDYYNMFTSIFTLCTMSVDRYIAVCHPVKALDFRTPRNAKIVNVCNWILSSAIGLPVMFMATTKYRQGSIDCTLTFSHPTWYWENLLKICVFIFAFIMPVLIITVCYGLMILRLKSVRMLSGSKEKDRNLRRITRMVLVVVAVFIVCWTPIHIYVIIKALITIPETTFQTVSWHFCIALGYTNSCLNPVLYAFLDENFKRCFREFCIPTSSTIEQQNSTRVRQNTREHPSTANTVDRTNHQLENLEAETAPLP

[5] = species: Mus musculus; experiment: Analgesic activity evaluated in mice by writhing test (confidence limit); assay type: functional
[6] = test system: Mus musculus; experiment: Number of mice of those tested in which 10 mg/kg compound inhibited writhing; assay type: functional
How it was run: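 Mouse writhing test with a single 10 mg/kg dose of compound. The value is the count of mice whose writhing was inhibited, out of the number tested.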

[7] = molecular target: Delta-type opioid receptor (Rattus norvegicus) (UniProt P33533); experiment: Binding ability towards opioid receptor delta expressed in homogenates of rat brain at 100 nM concentration; assay type: tissue-based
How it was run: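 Rat brain homogenate, δ opioid binding site. Test compound at 100 nM. The value is the maximum percent displacement at that concentration.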

Chain of Delta-type opioid receptor (Rattus norvegicus) (P33533 whole entry): as the sequence (P33533 whole entry) above

Cc1cc(O)cc(C)c1C[C@H](N)C(=O)N[C@H](CO)COCCCc1ccccc1
Ratio [1]: 139 | Ratio [2]: 3530 | IC50 [3]: 233 nM | IC50 [4]: 1.67 nM | ED50 [5]: 2.1 mg/kg

Cc1cc(O)cc(C)c1C[C@H](N)C(=O)N[C@H](C)C(=O)NCCCc1ccccc1
Ratio [1]: 30.6 | Ratio [2]: 2920 | IC50 [3]: 3.98 nM | IC50 [4]: 0.13 nM | ED50 [5]: 0.52 mg/kg

Cc1cc(O)cc(C)c1C[C@H](N)C(=O)N[C@@H](COCCCc1ccccc1)COC(C)(C)C
Ratio [1]: 10.3 | Ratio [2]: 282 | IC50 [3]: 340 nM | IC50 [4]: 33 nM | ED50 [5]: 1.7 mg/kg

Cc1cc(O)cc(C)c1C[C@H](N)C(=O)N[C@H](C)CNCCCc1ccccc1
Ratio [1]: 354 | Ratio [2]: 2540 | IC50 [3]: 46 nM | IC50 [4]: 0.13 nM | No. of mice [6]: 4

Cc1cc(O)cc(C)c1C[C@H](N)C(=O)NC(C)/C=C/CCCc1ccccc1 (some centres not stated)
Displacement [7]: 39.3% | Ratio [2]: 1100 | IC50 [4]: 5.4 nM | ED50 [5]: 2.1 mg/kg

Cc1cc(O)cc(C)c1C[C@H](N)C(=O)N[C@H](C)COCCCc1ccccc1
Ratio [1]: 42 | Ratio [2]: 2600 | IC50 [3]: 21 nM | No. of mice [6]: 3

Cc1cc(O)cc(C)c1C[C@H](N)C(=O)N1CCCCC1CNCCCc1ccccc1 (some centres not stated)
Ratio [1]: 269 | Ratio [2]: 222 | IC50 [3]: 12.1 nM | IC50 [4]: 0.045 nM | No. of mice [6]: 3

Cc1cc(O)cc(C)c1C[C@H](N)C(=O)N1CCCCC1COCCCc1ccccc1 (some centres not stated)
Ratio [1]: 67.9 | Ratio [2]: 173 | IC50 [3]: 110 nM | IC50 [4]: 1.62 nM | ED50 [5]: 2.1 mg/kg

Cc1cc(O)cc(C)c1C[C@H](N)C(=O)NC(C)/C(F)=C/CCCc1ccccc1 (some centres not stated)
Displacement [7]: 47.3% | Ratio [2]: 1160 | IC50 [4]: 6.9 nM | ED50 [5]: 2.1 mg/kg
